The source of these data is BindingDB's records for PubMed 35700596 (2022).

pIC50: −log10 of the molar value.

In this assay the target is T1, Nuclear factor of activated T-cells, cytoplasmic 1 (Homo sapiens, UniProt O95644).
T1 sequence (O95644 whole entry): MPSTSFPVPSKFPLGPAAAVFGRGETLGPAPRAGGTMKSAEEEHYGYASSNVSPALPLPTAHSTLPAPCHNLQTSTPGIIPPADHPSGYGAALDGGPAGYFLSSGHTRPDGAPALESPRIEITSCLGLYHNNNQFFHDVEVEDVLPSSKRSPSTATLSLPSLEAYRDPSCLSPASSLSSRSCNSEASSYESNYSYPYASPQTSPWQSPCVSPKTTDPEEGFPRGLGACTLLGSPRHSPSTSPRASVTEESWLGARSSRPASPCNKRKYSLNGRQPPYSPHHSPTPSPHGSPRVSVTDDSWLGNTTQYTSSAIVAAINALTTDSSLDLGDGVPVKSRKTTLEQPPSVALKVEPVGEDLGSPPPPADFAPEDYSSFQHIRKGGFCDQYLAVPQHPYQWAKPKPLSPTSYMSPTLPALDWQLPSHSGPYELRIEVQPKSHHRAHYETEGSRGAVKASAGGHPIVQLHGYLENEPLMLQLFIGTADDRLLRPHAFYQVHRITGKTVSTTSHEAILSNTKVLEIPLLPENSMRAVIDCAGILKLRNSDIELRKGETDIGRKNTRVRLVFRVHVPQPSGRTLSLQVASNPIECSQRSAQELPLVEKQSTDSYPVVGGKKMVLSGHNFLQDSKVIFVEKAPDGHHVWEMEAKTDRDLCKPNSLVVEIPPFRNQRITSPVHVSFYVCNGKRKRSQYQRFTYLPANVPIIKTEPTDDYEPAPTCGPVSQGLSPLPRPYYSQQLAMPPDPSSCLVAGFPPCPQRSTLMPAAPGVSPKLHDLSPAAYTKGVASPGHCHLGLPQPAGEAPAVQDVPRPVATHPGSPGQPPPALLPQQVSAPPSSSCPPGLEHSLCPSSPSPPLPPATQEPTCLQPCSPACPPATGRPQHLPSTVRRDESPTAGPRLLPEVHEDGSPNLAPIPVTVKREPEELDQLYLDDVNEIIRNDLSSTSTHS
The assay can be described thus: Inhibition of NFATC activity in HEK293T cells preincubated for 2 hrs followed by ionomycin/phorbol 12-myristate 13-acetate stimulation and measured after 4 hrs by luciferase reporter assay. The essentials:
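HEK 293T cells (7.5 × 10⁴/well) co-transfected by CaCl₂ method with 100 ng 3xNFAT-luc and 1 ng pRLnull as transfection control. At 24 h, compound added for 2 h, then stimulated with 1 µM ionomycin, PMA and CaCl₂ for 4 h (20 ng/ml PMA and 2 mM CaCl₂ per figure legend). Luciferase read from crude extracts, relative to stimulated no-compound control (100%). Single doses 50 and 5 μM; dose-response 0.1–50 μM. IC50 by nonlinear regression; 3 experiments in triplicate.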
For orientation: Reporter assays use an easily measured gene product as a stand-in for the process of interest.
By pIC50 is commonly meant the IC50 on a negative log10 scale, so that one unit is a factor of ten. A high value points to a low IC50. As for `CS(=O)(=O)NCc1cccc(NC(=O)c2csc3ccccc23)c1`, the pIC50 was 4.73.

`CS(=O)(=O)NCc1cccc(NC(=O)c2ccc3[nH]ccc3c2)c1` showed a negative-log IC50 (pIC50) of 4.94.

Consider `Cc1ccc(C(=O)NCC(=O)Nc2cc(S(=O)(=O)Nc3ccc(Cl)cc3)ccc2Cl)s1`, for which the pIC50 was 5.35.
